# How the values were obtained:
# [1] = melting temperature; fluorescence melt of hairpins on a sequencing array, two-state fit, raised by 9.35 °C to match UV melts; settings: sodium 0.088 M
# Outline: (§1)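 Hairpins were imaged by Cy3 fluorescence on a sequenced MiSeq flow cell with annealed Cy3 and quencher oligos, in 50 mM Na-HEPES pH 8.0, 25 mM NaCl, in 2.5 °C steps up to 60 °C. Bootstrapped two-state fits of normalised signals gave melting temperature and folding enthalpy. Four replicates were combined by inverse variance, and fitted temperatures were raised by 9.35 °C to match UV melts.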
# [2] = folding enthalpy; higher = less favourable; fluorescence melt of hairpins on a sequencing array, two-state fit; settings: sodium 0.088 M
# Outline: as §1
Sequence,Tm [1],folding enthalpy [2]
GCAGACGGAAACGTCCGC ((.((((....)))).)),52.6 °C,-24 kcal/mol
GCAGAGCGAAAGCACTGC ((((.((....)).)))),67.4 °C,-34 kcal/mol
GCAGAGCGAAAGCCATGC (((..((....))..))),45.7 °C,-18.9 kcal/mol
GCAGAGCGAAAGCTATGC (((.(((....))).))),59.7 °C,-44.8 kcal/mol
GCAGAGCGAAAGCTTGC (((.(((....)))))),53.7 °C,-20.6 kcal/mol
GCAGAGCGAAAGCTTGGC ((..(((....)))..)),49.5 °C,-18.8 kcal/mol
GCAGAGGGAAACCTCCGC ((.((((....)))).)),44.7 °C,-26 kcal/mol
GCAGAGGGAAACCTCTAC (.(((((....))))).),35.2 °C,-14.7 kcal/mol
GCAGATGGAAACATTTGC (((.(((....))).))),44.5 °C,-33.7 kcal/mol
GCAGCACGAAAGTGTGC (((.(((....)))))),55.7 °C,-18.6 kcal/mol
GCAGCAGGAAACCGCTAC (.(((.(....).))).),28.1 °C,-14.6 kcal/mol
GCAGCCGAAAGGCATTGC ((((((....)))..))),41.5 °C,-15.6 kcal/mol
GCAGCCGAAAGGCTATGC ((((((....)))..))),47.4 °C,-14 kcal/mol
GCAGCGCGAAAGCCCGGC ((.(.((....)).).)),39.3 °C,-17.6 kcal/mol
GCAGCGCGAAAGCCGTGC (((..((....))..))),43.9 °C,-15.3 kcal/mol
GCAGCGCGAAAGCGACGC ((..(((....)))..)),60.7 °C,-18.4 kcal/mol
GCAGCGCGAAAGCTCCGC ((.(.((....)).).)),37.9 °C,-11.6 kcal/mol
GCAGCGGCGAAAGCCTGC (((..(((....)))))),52.2 °C,-12.9 kcal/mol
GCAGCGGGAAACCGCTAC (.(((((....))))).),40.2 °C,-11.3 kcal/mol
GCAGCGGGAAACCGTTGC (((.(((....))).))),57.9 °C,-39.4 kcal/mol
GCAGCGTCGAAAGACTGC (((..(((....)))))),44.4 °C,-14 kcal/mol
GCAGCTCGAAAGAGTTGC (((.(((....))).))),59.6 °C,-44.2 kcal/mol
GCAGCTGGAAACAACTGC ((((.((....)).)))),46.6 °C,-39.9 kcal/mol

Sequence,Tm [1],folding enthalpy [2]
GCAGGAACGAAAGTTTGC (((..(((....)))))),36 °C,-16.6 kcal/mol
GCAGGCACGAAAGTGTGC (((..(((....)))))),39.1 °C,-14.9 kcal/mol
GCAGGCGAAAGCCACTGC ((((((....)))..))),48 °C,-15.9 kcal/mol
GCAGGCGAAAGCCCGTGC ((((((....)))..))),43.6 °C,-13.1 kcal/mol
GCAGGCGAAAGCCTTGC ((((((....))).))),59.2 °C,-17.6 kcal/mol
GCAGGCGGAAACGCCCAC (..((((....))))..),27.1 °C,-6.7 kcal/mol
GCAGGGACGAAAGTCTGC (((..(((....)))))),47.9 °C,-23 kcal/mol
GCAGGGCGAAAGCCCAGC ((.((((....)))).)),68.2 °C,-19.5 kcal/mol
GCAGGGCGAAAGCCGCGC ((..(((....)))..)),64.7 °C,-22.2 kcal/mol
GCAGGGCGAAAGCGATGC (((..((....))..))),57 °C,-26.1 kcal/mol
GCAGGTGCGAAAGCATGC (((..(((....)))))),43.9 °C,-13.5 kcal/mol
GCAGGTGGAAACACCCAC (..((((....))))..),32.1 °C,-10.6 kcal/mol
GCAGGTGGAAACGTCTGC ((((..(....)..)))),42.5 °C,-25.7 kcal/mol
GCAGTAGAAATACTGC ((((((....)))))),54.8 °C,-34.6 kcal/mol
GCAGTAGGAAACTATTGC (((.(((....))).))),42.6 °C,-26.9 kcal/mol
GCAGTCACGAAAGTGTGC (((..(((....)))))),38 °C,-19.5 kcal/mol
GCAGTCGAAAGACTTGC ((((((....))).))),50.4 °C,-22.6 kcal/mol
GCAGTCGCGAAAGCGTGC (((..(((....)))))),46.1 °C,-14.2 kcal/mol
GCAGTGACGAAAGTCTGC (((..(((....)))))),48 °C,-23.8 kcal/mol
GCAGTGCGAAAGCAAAGC ((..(((....)))..)),51.3 °C,-13.3 kcal/mol
GCAGTGCGAAAGCAGAGC ((..(((....)))..)),50.9 °C,-11.6 kcal/mol
GCAGTGCGAAAGCAGCGC ((..(((....)))..)),59.7 °C,-17 kcal/mol
GCAGTGCGAAAGCATGC (((.(((....)))))),58.7 °C,-20.4 kcal/mol

Sequence,Tm [1],folding enthalpy [2]
GCAGTGCGAAAGCATTGC (((.(((....))).))),58.9 °C,-55.4 kcal/mol
GCAGTGCGAAAGCGCAGC ((.(.((....)).).)),62.3 °C,-14.2 kcal/mol
GCAGTGCGAAAGCGCGGC ((.(.((....)).).)),66.7 °C,-31 kcal/mol
GCAGTGCGAAAGCTATGC (((..((....))..))),55.1 °C,-17.1 kcal/mol
GCAGTGGGAAACCACCAC (..((((....))))..),30.6 °C,-12.2 kcal/mol
GCAGTTCGAAAGAAGTGC (((.(((....))).))),56.2 °C,-51 kcal/mol
GCAGTTGGAAACGATTGC (((.(.(....).).))),36.1 °C,-20.5 kcal/mol
GCAGTTTCGAAAGAATGC (((..(((....)))))),25.8 °C,-12.5 kcal/mol
GCATAAGGAAACTCATGC ((((.((....)).)))),30.7 °C,-25.2 kcal/mol
GCATAATCGAAAGATTGC (((..(((....)))))),37.2 °C,-18.1 kcal/mol
GCATACCCGAAAGGGTGC (((..(((....)))))),49.7 °C,-12.1 kcal/mol
GCATACCGAAAGGTTGC (((.(((....)))))),54 °C,-32.3 kcal/mol
GCATACGAAAGTAATTGC ((((((....)))..))),32.7 °C,-13.6 kcal/mol
GCATACGAAAGTACATGC ((((((....)))..))),38.9 °C,-26.9 kcal/mol
GCATACGAAAGTACCTGC ((((((....)))..))),26.6 °C,-13.2 kcal/mol
GCATACGAAAGTAGCTGC ((((((....)))..))),48.1 °C,-23.6 kcal/mol
GCATACGAAAGTAGTGC ((((((....))).))),44.6 °C,-24.1 kcal/mol
GCATACGGAAACGTATGC (((((((....))))))),67.7 °C,-47.5 kcal/mol
GCATAGCCGAAAGGCTGC (((..(((....)))))),49.3 °C,-12.6 kcal/mol
GCATAGCGAAAGCAAAGC ((.(.((....)).).)),32 °C,-9.49 kcal/mol
GCATAGCGAAAGCCAGGC ((.(.((....)).).)),32.9 °C,-12.3 kcal/mol
GCATAGCGAAAGCCATGC ((((.((....)).)))),53.3 °C,-28.5 kcal/mol
GCATAGCGAAAGCTCGGC ((..(((....)))..)),36.5 °C,-16.2 kcal/mol

Sequence,Tm [1],folding enthalpy [2]
GCATAGCGAAAGCTTCGC ((..(((....)))..)),34.6 °C,-10.1 kcal/mol
GCATAGGGAAACCTACGC ((.((((....)))).)),35.9 °C,-27.9 kcal/mol
GCATATCCGAAAGGATGC (((..(((....)))))),43.5 °C,-15.2 kcal/mol
GCATATCGAAAGATCTGC (((.(((....))).))),43.9 °C,-31.2 kcal/mol
GCATCAGGAAACTGGTGC (((.(((....))).))),53.4 °C,-40.9 kcal/mol
GCATCCCGAAAGGGCTGC (((.(((....))).))),56.2 °C,-36.2 kcal/mol
GCATCCGAAAGGAAGTGC ((((((....)))..))),41.3 °C,-24.3 kcal/mol
GCATCCGAAAGGACCTGC ((((((....)))..))),30 °C,-12.9 kcal/mol
GCATCCGAAAGGACTGC ((((((....))).))),47.8 °C,-15 kcal/mol
GCATCCGAAAGGAGGTGC ((((((....)))..))),48.1 °C,-24.9 kcal/mol
GCATCCGAAAGGATATGC ((((((....)))..))),47.6 °C,-15.7 kcal/mol
GCATCCGCGAAAGCGTGC (((..(((....)))))),40.3 °C,-10.9 kcal/mol
GCATCCGGAAACGGACGC ((.((((....)))).)),51.3 °C,-31.2 kcal/mol
GCATCGCGAAAGCCAGGC ((.(.((....)).).)),37.2 °C,-10.4 kcal/mol
GCATCGCGAAAGCGCCGC ((..(((....)))..)),38 °C,-10.5 kcal/mol
GCATCGCGAAAGCGGAGC ((..(((....)))..)),54.2 °C,-16.5 kcal/mol
GCATCGCGAAAGCGGGGC ((..(((....)))..)),63.1 °C,-22.2 kcal/mol
GCATCGCGAAAGCTTTGC (((..((....))..))),41.2 °C,-18.6 kcal/mol
GCATCTACGAAAGTATGC (((..(((....)))))),34.6 °C,-20.7 kcal/mol
GCATCTGAAAAGATGC ((((((....)))))),64.7 °C,-32.6 kcal/mol
GCATGAACGAAAGTTTGC (((..(((....)))))),33.9 °C,-20.5 kcal/mol
GCATGAGAAATCATGC ((((((....)))))),56.4 °C,-38.7 kcal/mol
